ChEMBL document CHEMBL5329220, “Discovery of pyrazolopyrimidines that selectively inhibit CSF-1R kinase by iterative design, synthesis and screening against glioblastoma cells” (RSC Med Chem, 2023)
The source made the active and inactive calls. No cut-off for these calls is given here.

Tests used:
T98 [1] = test: Antiproliferative activity against human T98 cells assessed as reduction in cell viability incubated for 5 days by PrestoBlue reagent based fluorescence assay; format: functional; settings: T98, 120 h
Procedure, shortened: (§1)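 Cells seeded in DMEM/10% FBS/2 mM L-glutamine (U87 1×10^3, T98 5×10^2 per well), allowed 48 h at 37 °C, then given fresh medium plus compound from 20× intermediate stocks; untreated wells had 0.1% v/v DMSO. After 5 d, PrestoBlue reading (ex 540, em 590 nm, 60–90 min). EC50 from 4-parameter logistic fit of values normalised to untreated cells, bottom fixed at zero.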

T98 [2] = test: Antiproliferative activity against human T98 cells assessed as reduction in cell viability at 3 to 30 uM incubated for 5 days by PrestoBlue reagent based fluorescence assay; format: functional; settings: dose 3-30 µM, time 5.0 day
Procedure, shortened: (§2)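 U87 (1×10^3/well) and T98 (5×10^2/well) cells in DMEM with 10% FBS and 2 mM L-glutamine, grown 48 h at 37 °C, 5% CO2, then medium replaced. Compounds added from 20× intermediate dilutions at 3, 10 and 30 μM for 5 d, in triplicate; DMSO 0.1% v/v control. PrestoBlue 60–90 min, fluorescence ex 540/em 590 nm. Normalised to untreated cells; 4-parameter logistic fit, minimum constrained to zero.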

U-87 MG [3] = test: Antiproliferative activity against human U87 cells assessed as reduction in cell viability incubated for 5 days by PrestoBlue reagent based fluorescence assay; format: functional, U-87MG ATCC; settings: 120 h; procedure, shortened: as §1
U-87 MG [4] = test: Antiproliferative activity against human U87 cells assessed as reduction in cell viability incubated at 3 to 30 uM for 5 days by PrestoBlue reagent based fluorescence assay; format: functional; settings: U-87MG ATCC, dose 3-30 µM, time 5.0 day; procedure, shortened: as §2
E57 [5] = test: Antiproliferative activity against human E57 cells assessed as phenotypic change at 1 to 2.5 uM incubated for 72 hrs in presence of INK128 by Hoechst 33342/ Alexa Fluor 488 staining based PCA analysis; settings: dose 1-2.5 µM
E21 [6] = test: Antiproliferative activity against human E21 cells assessed as reduction in cell viability at 0.01 to 10 uM incubated for 72 hrs by Hoechst staining based nuclei count assay; settings: dose 0.01-10 µM
E57 [7] = test: Antiproliferative activity against human E57 cells assessed as reduction in cell viability at 0.01 to 10 uM incubated for 72 hrs by Hoechst staining based nuclei count assay; settings: dose 0.01-10 µM
E31 = test: Antiproliferative activity against human E31 cells assessed as phenotypic change at 1 to 5 uM incubated for 72 hrs in presence of INK128 by Hoechst 33342/ Alexa Fluor 488 staining based PCA analysis; format: functional, cell-based; settings: dose 1-5 µM
Procedure, shortened: (§3)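 Patient-derived glioma stem cells kept in laminin-coated DMEM/F12 with FGF, EGF, B27 and N2, plated at 500–1500 cells/well on laminin (10 μg mL−1). After overnight attachment, dosed in triplicate with 0.1% DMSO final, 72 h at 37 °C. Live MitoTracker DeepRed (final 300 nM, 30 min), formaldehyde fixation (final 4%), Cell Painting staining and imaging, CellProfiler features, PCA of phenotypic profiles.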

E21 [8] = test: Antiproliferative activity against human E21 cells assessed as phenotypic change at 1 to 5 uM incubated for 72 hrs in presence of INK128 by Hoechst 33342/ Alexa Fluor 488 staining based PCA analysis; format: functional, cell-based; settings: dose 1-5 µM; procedure, shortened: as §3
E21 [9] = test: Antiproliferative activity against human E21 cells assessed as reduction in cell survival incubated for 72 hrs by Hoechst staining based nuclei count assay

With `CN(C)C1CCCN(CC#Cc2nn(CC3CCCC3)c3nc(NCc4ccccc4)ncc23)C1` (stereo not given) the EC50 (T98 [1]) was under 4 µM.
With `CNc1ncc2c(C#CCN3CCCC(N(C)C)C3)nn(CC3CCCCC3)c2n1` (stereo not given) the Activity (T98 [2]) was “Active”.
Molecule `CNc1ncc2c(C#CCN3CCC(N(C)C)CC3)nn(CC3CCCC3)c2n1` has an EC50 (U-87 MG [3]) of 15.9 µM and an EC50 (T98 [1]) of 14.8 µM.
Molecule `CN(C)C1CCCN(CC#Cc2nn(CC3CCCC3)c3nc(NC(C)(C)C)ncc23)C1` (stereo not given) has an EC50 (T98 [1]) of under 4 µM.
In the case of `CN(C)C1CCCN(CC#Cc2nn(CC3CCCCC3)c3nc(NC(C)(C)C)ncc23)C1` (stereo not given), the Activity (T98 [2]) is reported as “Active” and the Activity (U-87 MG [4]) is reported as “Active”.
In the case of `CN(C)C1CCN(CC#Cc2nn(C3CCCC3)c3nc(NCc4ccccc4)ncc23)C1` (stereo not given), the Activity (E57 [5]) is reported as “Active”, the Activity (E21 [6]) is reported as “Active” and the Activity (E57 [7]) is reported as “Active”. The Activity (E31) was “Active”, the EC50 (T98 [1]) was 2 µM and the Activity (E21 [8]) was “Active”.
Molecule `CC1CCN(CC#Cc2nn(CC3CCCC3)c3ncnc(N)c23)CC1` has an EC50 (U-87 MG [3]) of under 30 µM and an EC50 (T98 [1]) of under 30 µM.
For `CNc1ncc2c(C#CCN3CCCCCC3)nn(CC3CCCC3)c2n1`, the EC50 (T98 [1]) was 4.6 µM.
For `CCOC(=O)C1CCN(CC#Cc2nn(CC3CCCC3)c3nc(NC)ncc23)CC1`, the Activity (T98 [2]) was “Active”.
With `CN(C)C1CCN(CC#Cc2nn(C3CCCCC3)c3nc(NC(C)(C)C)ncc23)C1` (stereo not given) the Activity (E21 [9]) was “Dose-Dependent Effect”, the EC50 (U-87 MG [3]) was 2.71 µM and the EC50 (T98 [1]) was 2.54 µM.
`CNc1ncc2c(C#CCN3CCC(NC(C)=O)CC3)nn(CC3CCCC3)c2n1` was tested, and the Activity (T98 [2]) was “Active”.
With `CN(C)C1CCCN(CC#Cc2nn(C3CCCC3)c3nc(NC(C)(C)C)ncc23)C1` (stereo not given) the Activity (T98 [2]) was “Active”, the Activity (E21 [9]) was “Dose-Dependent Effect” and the Activity (U-87 MG [4]) was “Active”.
In the case of `CCOC(=O)N1CCN(CC#Cc2nn(CC3CCCC3)c3nc(NC)ncc23)CC1`, the Activity (T98 [2]) is reported as “Active”.
For `CN(C)C1CCCN(CC#Cc2nn(C3CCCCC3)c3nc(NC(C)(C)C)ncc23)C1` (stereo not given), the Activity (T98 [2]) was “Active” and the Activity (U-87 MG [4]) was “Active”.
`CCCNc1ncc2c(C#CCN3CCCC(N(C)C)C3)nn(CC3CCCC3)c2n1` (stereo not given) was tested, and the EC50 (T98 [1]) was under 4 µM.
For `CNc1ncc2c(C#CCN3CCCC(N(C)C)C3)nn(C3CCCCC3)c2n1` (stereo not given), the Activity (T98 [2]) was “Active”.
In the case of `Cn1nnc2c(C(N)=O)ncn2c1=O`, the Activity (U-87 MG [4]) is reported as “Active”.
In the case of `CNc1ncc2c(C#CCN3CCCC(N(C)C)C3)nn(C3CCCC3)c2n1` (stereo not given), the Activity (T98 [2]) is reported as “Active”.
Work on `CNc1ncc2c(C#CCN3CCCC(N(C)C)C3)nn(CC3CCCC3)c2n1` (racemic) yielded an EC50 (U-87 MG [3]) of 5 µM and an EC50 (T98 [1]) of 10.8 µM.
In the case of `CCC(CC)Nc1ncc2c(C#CCN3CCCC(N(C)C)C3)nn(CC3CCCC3)c2n1` (stereo not given), the Activity (E21 [9]) is reported as “Dose-Dependent Effect” and the EC50 (T98 [1]) is reported as under 4 µM.
